Experimental data from ChEMBL document CHEMBL1139884, “Structure-based design, synthesis, and A-site rRNA cocrystal complexes of functionally novel aminoglycoside antibiotics: C2" ether analogues of paromomycin” (2007).
In brackets after ≈: the same amount, converted by molar mass. Activity calls are given as the source filed them. The rule behind the calls is not given here.

Columns and labels:
Staphylococcus aureus [1] = assay: Septicemia protection in Staphylococcus aureus Smith infected sc dosed BALB/c mouse after 2 weeks; assay type: functional; conditions: 336 h
Summary of the method: (§1)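 Female Balb/c mice (16-18 g), acclimated one week, 10 per group. Infection IP with 0.5 mL of 10^6 S. aureus (mouse-passaged Smith strain) in 10% hog gastric mucin. Compound dissolved in water, given subcutaneously in 0.5 mL at 1 h and 3 h post-infection as serial 2-fold dilutions from 75 to 0.125 mg/kg. Amikacin and neomycin served as control groups. Moribund mice counted per group; observation over two weeks.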

Escherichia coli = assay: Antimicrobial activity against Escherichia coli ATCC 25922 after 20 to 24 hrs; assay type: functional
Summary of the method: (§2)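 Broth microdilution in duplicate; compound in 2.5% DMSO in water, overnight culture added to a final inoculum of about 10^2-10^3 CFU/well. Growth read as A595 after 20-24 h at 37°C, relative to a no-compound well. MIC reported as a range: complete inhibition at the higher concentration, viable cells at the lower. Ampicillin and tetracycline are the positive controls.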

Staphylococcus aureus [2] = assay: Antimicrobial activity against Staphylococcus aureus ATCC 13709 after 20 to 24 hrs; assay type: functional; summary of the method: as §2
Mus musculus [3] = assay: Survival of Staphylococcus aureus Smith infected BALB/c mouse assessed as septicemia protection at 0.50 mg/kg, sc administered at 1 hr and 3 hrs postinfection after 2 weeks; assay type: functional, organism-based; set-up: dose 0.5 mg/kg; summary of the method: as §1
Mus musculus [4] = assay: Survival of Staphylococcus aureus Smith infected BALB/c mouse assessed as septicemia protection at 1.2 mg/kg, sc administered at 1 hr and 3 hrs postinfection after 2 weeks; assay type: functional, organism-based; set-up: dose 1.2 mg/kg; summary of the method: as §1
Mus musculus [5] = assay: Survival of Staphylococcus aureus Smith infected BALB/c mouse assessed as septicemia protection at 4.7 mg/kg, sc administered at 1 hr and 3 hrs postinfection after 2 weeks; assay type: functional, organism-based; set-up: dose 4.7 mg/kg; summary of the method: as §1
Mus musculus [6] = assay: Survival of Staphylococcus aureus Smith infected BALB/c mouse assessed as septicemia protection at 19 mg/kg, sc administered at 1 hr and 3 hrs postinfection after 2 weeks; assay type: functional, organism-based; set-up: dose 19 mg/kg; summary of the method: as §1
Mus musculus [7] = assay: Survival of Staphylococcus aureus Smith infected BALB/c mouse assessed as septicemia protection at 38 mg/kg, sc administered at 1 hr and 3 hrs postinfection after 2 weeks; assay type: functional, organism-based; set-up: dose 38 mg/kg; summary of the method: as §1
Mus musculus [8] = assay: Survival of Staphylococcus aureus Smith infected BALB/c mouse assessed as septicemia protection at 2.3 mg/kg, sc administered at 1 hr and 3 hrs postinfection after 2 weeks; assay type: functional, organism-based; set-up: dose 2.3 mg/kg; summary of the method: as §1
Mus musculus [9] = assay: Survival of Staphylococcus aureus Smith infected BALB/c mouse assessed as septicemia protection at 9.4 mg/kg, sc administered at 1 hr and 3 hrs postinfection after 2 weeks; assay type: functional, organism-based; set-up: dose 9.4 mg/kg; summary of the method: as §1
Mus musculus [10] = assay: Survival of Staphylococcus aureus Smith infected BALB/c mouse assessed as septicemia protection at 75 mg/kg, sc administered at 1 hr and 3 hrs postinfection after 2 weeks; assay type: functional, organism-based; set-up: dose 75 mg/kg; summary of the method: as §1

SMILES	MIC (Escherichia coli)	MIC (Staphylococcus aureus [2])	further results
NC[C@@H]1O[C@H](O[C@H]2[C@@H](OCCNCCc3ccccc3)[C@H](O[C@@H]3[C@@H](O)[C@H](N)C[C@H](N)[C@H]3O[C@H]3O[C@H](CO)[C@@H](O)[C@H](O)[C@H]3N)O[C@@H]2CO)[C@H](N)[C@@H](O)[C@@H]1O	3 µg/mL (≈ 3.93 µM)	0.3 µg/mL (≈ 0.393 µM)	ED90 (Staphylococcus aureus [1]): 0.25 mg/kg; Activity (Mus musculus [3]): Active; Activity (Mus musculus [4]): Active; Activity (Mus musculus [5]): Active; Activity (Mus musculus [6]): Active; Activity (Mus musculus [7]): Active
NC[C@@H]1O[C@H](O[C@H]2[C@@H](OCCNc3cccnc3)[C@H](O[C@@H]3[C@@H](O)[C@H](N)C[C@H](N)[C@H]3O[C@H]3O[C@H](CO)[C@@H](O)[C@H](O)[C@H]3N)O[C@@H]2CO)[C@H](N)[C@@H](O)[C@@H]1O	12 µg/mL (≈ 16.3 µM)	< 1.5 µg/mL	
NC[C@@H]1O[C@H](O[C@H]2[C@@H](O)[C@H](O[C@@H]3[C@@H](O)[C@H](N)C[C@H](N)[C@H]3O[C@H]3O[C@H](CO)[C@@H](O)[C@H](O)[C@H]3N)O[C@@H]2CO)[C@H](N)[C@@H](O)[C@@H]1O [PAROMOMYCIN]	3 µg/mL (≈ 4.87 µM)	1 µg/mL (≈ 1.62 µM)	
NC[C@@H]1O[C@H](O[C@H]2[C@@H](OCCNCCCc3ccccc3)[C@H](O[C@@H]3[C@@H](O)[C@H](N)C[C@H](N)[C@H]3O[C@H]3O[C@H](CO)[C@@H](O)[C@H](O)[C@H]3N)O[C@@H]2CO)[C@H](N)[C@@H](O)[C@@H]1O	3 µg/mL (≈ 3.86 µM)	0.6 µg/mL (≈ 0.772 µM)	
NC[C@@H]1O[C@H](O[C@H]2[C@@H](OCCNc3cnc4ccccc4c3)[C@H](O[C@@H]3[C@@H](O)[C@H](N)C[C@H](N)[C@H]3O[C@H]3O[C@H](CO)[C@@H](O)[C@H](O)[C@H]3N)O[C@@H]2CO)[C@H](N)[C@@H](O)[C@@H]1O	12 µg/mL (≈ 15.3 µM)	1 µg/mL (≈ 1.27 µM)	
NC[C@@H]1O[C@H](O[C@H]2[C@@H](OCCNCc3ccccc3)[C@H](O[C@@H]3[C@@H](O)[C@H](N)C[C@H](N)[C@H]3O[C@H]3O[C@H](CO)[C@@H](O)[C@H](O)[C@H]3N)O[C@@H]2CO)[C@H](N)[C@@H](O)[C@@H]1O	3 µg/mL (≈ 4.01 µM)	3 µg/mL (≈ 4.01 µM)	
NC[C@@H]1O[C@H](O[C@H]2[C@@H](OCCc3ccccc3)[C@H](O[C@@H]3[C@@H](O)[C@H](N)C[C@H](N)[C@H]3O[C@H]3O[C@H](CO)[C@@H](O)[C@H](O)[C@H]3N)O[C@@H]2CO)[C@H](N)[C@@H](O)[C@@H]1O	> 50 µg/mL	6 µg/mL (≈ 8.34 µM)	
N[C@H]1[C@@H](O[C@H]2[C@H](O[C@@H]3O[C@H](CO)[C@@H](O)[C@H]3OCCNCCc3ccccc3)[C@@H](O)[C@H](N)C[C@@H]2N)O[C@H](CO)[C@@H](O)[C@@H]1O	> 100 µg/mL	12 µg/mL (≈ 19.9 µM)	

Second part, led by results:

MIC (Escherichia coli)	MIC (Staphylococcus aureus [2])	SMILES	further results
> 10 µg/mL	5 µg/mL (≈ 6.4 µM)	NC[C@@H]1O[C@H](O[C@H]2[C@@H](OCCNCCC3CC4CCC3C4)[C@H](O[C@@H]3[C@@H](O)[C@H](N)C[C@H](N)[C@H]3O[C@H]3O[C@H](CO)[C@@H](O)[C@H](O)[C@H]3N)O[C@@H]2CO)[C@H](N)[C@@H](O)[C@@H]1O (stereo partly specified)	
12 µg/mL (≈ 16 µM)	2 µg/mL (≈ 2.66 µM)	NC[C@@H]1O[C@H](O[C@H]2[C@@H](OCCNc3cccc(O)c3)[C@H](O[C@@H]3[C@@H](O)[C@H](N)C[C@H](N)[C@H]3O[C@H]3O[C@H](CO)[C@@H](O)[C@H](O)[C@H]3N)O[C@@H]2CO)[C@H](N)[C@@H](O)[C@@H]1O	
20 µg/mL (≈ 24.7 µM)	1 µg/mL (≈ 1.24 µM)	NC[C@@H]1O[C@H](O[C@H]2[C@@H](OCCNC3C4CC5CC3CC(C4)C5O)[C@H](O[C@@H]3[C@@H](O)[C@H](N)C[C@H](N)[C@H]3O[C@H]3O[C@H](CO)[C@@H](O)[C@H](O)[C@H]3N)O[C@@H]2CO)[C@H](N)[C@@H](O)[C@@H]1O (stereo partly specified)	
25 µg/mL (≈ 34 µM)	3 µg/mL (≈ 4.08 µM)	NC[C@@H]1O[C@H](O[C@H]2[C@@H](OCC(O)c3ccccc3)[C@H](O[C@@H]3[C@@H](O)[C@H](N)C[C@H](N)[C@H]3O[C@H]3O[C@H](CO)[C@@H](O)[C@H](O)[C@H]3N)O[C@@H]2CO)[C@H](N)[C@@H](O)[C@@H]1O (stereo partly specified)	
12 µg/mL (≈ 16 µM)	< 1.5 µg/mL	NC[C@@H]1O[C@H](O[C@H]2[C@@H](OCCNCc3cccnc3)[C@H](O[C@@H]3[C@@H](O)[C@H](N)C[C@H](N)[C@H]3O[C@H]3O[C@H](CO)[C@@H](O)[C@H](O)[C@H]3N)O[C@@H]2CO)[C@H](N)[C@@H](O)[C@@H]1O	Activity (Mus musculus [4]): Active; Activity (Mus musculus [8]): Active; Activity (Mus musculus [5]): Active; Activity (Mus musculus [9]): Active; Activity (Mus musculus [6]): Active; Activity (Mus musculus [7]): Active; Activity (Mus musculus [10]): Active
1.5 µg/mL (≈ 2.02 µM)	3 µg/mL (≈ 4.04 µM)	NC[C@@H]1O[C@H](O[C@H]2[C@@H](OCCNC3CCCNC3)[C@H](O[C@@H]3[C@@H](O)[C@H](N)C[C@H](N)[C@H]3O[C@H]3O[C@H](CO)[C@@H](O)[C@H](O)[C@H]3N)O[C@@H]2CO)[C@H](N)[C@@H](O)[C@@H]1O (stereo partly specified)	
